In article PMC8892090 (Bioactive Materials, 2021):

Columns and labels:
786-O cells [1] = assay: Cytotoxicity assay; format: cell-based; settings: 24 h, series of concentrations, DMSO less than 1% (Fig. 3j)
In short: (§1)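 Cells were seeded at 5 × 10³ per well in 96-well plates and allowed to adhere overnight. Test compound was serially diluted from a concentrated DMSO stock, keeping final DMSO below 1%, and incubated 24 h. Viability (%) = (As − Ab)/(Ac − Ab) × 100, using sample, blank and control wells. Three independent repeats.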

[2] = Circular dichroism spectroscopy; format: physicochemical; settings: 10 μM, deionized water, room temperature (Fig. 2c)
In short: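 Samples at 10 μM were scanned on a CD spectrometer at room temperature. Scan speed was 1200 nm min⁻¹ at 1 nm resolution, and the solution background was subtracted to correct spectra. Three independent repeats.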

HepG2 cells = assay: Cytotoxicity assay; format: cell-based; settings: 24 h, series of concentrations, DMSO less than 1%, mean ± SD n = 3 (Fig. S16)
In short: as §1

786-O cells [3] = assay: In vitro photostability under NIR laser irradiation; format: cell-based; settings: for photobleaching of Cy: 20 μM, co-incubated with 786-O cells 4 h at 37 °C, NIR laser irradiation for 40 min (up to 3.60 kJ/cm^2), IVIS
In short: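 786-O cells were seeded at 5 × 10³ per well and allowed to adhere overnight. They were incubated with test compound (20 μM) for 4 h at 37 °C to allow self-assembly. Cells were then irradiated with a near-infrared laser, with fluorescence recorded at 0–40 min in 5 min steps. Three independent repeats.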

[4] = tested on: 786-O (Renal Cell Carcinoma, RCC) xenograft mice; assay: In vivo fluorescence imaging and biodistribution, 786-O xenograft
In short: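 Mice received 5 × 10⁶ 786-O cells in PBS subcutaneously in the right hind. At tumour volumes of about 200 mm³, test compound (200 μM, 200 μL) was given intravenously. Whole-body NIR fluorescence was imaged on a Maestro IVIS at 1, 2, 4, 8, 12, 24, 48 and 72 h. Tumour, heart, liver, spleen, lung and kidney were imaged ex vivo at 24 h, and tumour tissue was examined by Bio-TEM. n = 3.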

MMP-2 = target: T1, MMP-2 (Homo sapiens, UniProt P08253); assay: MMP-2 enzyme responsiveness; format: biochemical; settings: incubated with MMP-2, new peaks for SSGGPLG and R-M1 (Fig. S7)
T1 sequence (P08253 110-660): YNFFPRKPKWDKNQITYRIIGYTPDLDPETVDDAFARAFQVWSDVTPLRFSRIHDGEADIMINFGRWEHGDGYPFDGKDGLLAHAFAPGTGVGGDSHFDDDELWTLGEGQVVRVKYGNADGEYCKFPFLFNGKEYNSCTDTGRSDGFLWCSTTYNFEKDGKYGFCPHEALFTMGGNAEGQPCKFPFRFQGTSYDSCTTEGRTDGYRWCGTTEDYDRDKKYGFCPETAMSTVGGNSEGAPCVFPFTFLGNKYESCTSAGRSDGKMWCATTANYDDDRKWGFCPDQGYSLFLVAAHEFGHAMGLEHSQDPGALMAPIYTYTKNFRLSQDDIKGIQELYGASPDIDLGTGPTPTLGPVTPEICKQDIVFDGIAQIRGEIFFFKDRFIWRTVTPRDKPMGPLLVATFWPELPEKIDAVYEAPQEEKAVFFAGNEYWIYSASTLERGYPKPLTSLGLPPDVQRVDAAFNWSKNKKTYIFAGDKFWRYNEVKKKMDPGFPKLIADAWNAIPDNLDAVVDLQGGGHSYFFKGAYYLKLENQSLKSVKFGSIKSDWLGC

healthy mice = format: in vivo; settings: 200 μL, n = 4
786-O cells [5] = assay: Cellular imaging; format: cell-based; settings: 20 μM, 15 min, 37 °C (Fig. 3e, S14)
In short: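 Integrin αvβ3-overexpressing 786-O cells were seeded at 2 × 10⁵ cells on confocal dishes and allowed to adhere overnight. They were then exposed to test compound at 20 μM for 15 min. For time-dependent monitoring, cells were washed with PBS and the medium replaced. Imaging used a 40× objective, with fluorescence intensity quantified from images. Three independent repeats.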

[6] = Transmission electron microscopy of self-assembled nanofibers; format: physicochemical; settings: 50 μM in acetonitrile: H2O = 2:3 mixed solution for 1 week (Fig. 2e, S11)
In short: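 Samples were dissolved in acetonitrile:H₂O 2:3 and stored 7 d to self-assemble fully. Then 10 μL was placed on carbon-coated copper grids and the excess blotted with filter paper after 5 min before TEM. Three independent repeats.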

[7] = ThT and ANS fluorescent probe assay of β-sheet formation; format: physicochemical; settings: compared with M1 and M2 group (Fig. S10)
[8] = Critical aggregation concentration with fluorescence probe ANS; format: physicochemical; settings: fluorescence probe ANS (Fig. S8)
[9] = 200 μM, 1 d, 7 d and 14 d post-injection

Row | HPLC peak of intact M1 after incubation with MMP-2 (MMP-2) | Substance | impact on cell viability of 786-O (786-O cells [1]) | secondary structure by CD spectrum [2] | impact on cell viability of HepG2 (HepG2 cells) | photobleaching of Cy (786-O cells [3]) [%] | course of fluorescence at the tumor site ([4]; 786-O xenograft, intravenous, 200 μM, 200 μL, imaged 1-72 h, n = 3) | decrease of photodegradation rate of Cy versus M2 (786-O cells [3]; same as photobleaching test, M1 against M2) [%] | nanofibrous structures on tumor cells (Bio-TEM) ([4]; after administration of M1 200 μM, 200 μL (Fig. 4e)) | fluorescence at the tumor site within 1 h, M1 versus M2 ([4]; intravenous, 200 μM, 200 μL, n = 3) | liver function index (ALT, AST, ALP, TP, ALB, GLOB) versus PBS (healthy mice; [9]) | renal function indicators (BUN, CRE) versus PBS (healthy mice; [9]) | histology (H&E) of major organs versus PBS (healthy mice; intravenous 200 μM, 1 d post-injection) | cellular distribution by confocal imaging (786-O cells [5]) | diameter of self-assembled nanofibers (TEM) [6] [nm] | fluorescence intensity of ThT and ANS probes (β-sheet formation) [7] | critical aggregation concentration (CAC) to form nanofibers [8] [µM]
1 |  | SSGGPGLGYLKLVFFGC(Cy)GRGD [M2] | no impact | random coiled secondary structure | no impact | 81 | quickly decreased after 4 h and nearly vanished at 72 h |  |  |  |  |  |  |  |  |  | 
2 | vanished | SSGGPLGYLGKLVFFGC(Cy)GRGD [M1] | no impact | random coiled secondary structure | no impact | 55 |  | 26 | clearly observed | approximately identical fluorescence | no noticeable difference | no noticeable difference | no histological differences | distributed on the membrane of 786-O cells |  |  | 
3 |  | YLGKLVFFGC(Cy)GRGD [R-M1] |  | β-sheet structure |  |  |  |  |  |  |  |  |  |  | 13.4 ± 3.1 | obviously increased | 4.4
